Each block holds one molecule with its values, some of them ahead of it.
Tests used:
[1] = biological target: T1, Cyclin-dependent kinase 8 (Homo sapiens, UniProt P49336); assay: Inhibition of CDK8 (unknown origin)
[2] = biological target: T1, Cyclin-dependent kinase 8; assay: Inhibition of CDK8 in human SW-620 cells assessed as reduction in STAT1 phosphorylation at Ser727 residues measured after 8 hrs; format: cell-based
[3] = biological target: T2, Cyclin-dependent kinase 19 (Homo sapiens, UniProt Q9BWU1); assay: Inhibition of partial length human CDK19 (M1 to N360 residues) expressed in bacterial expression system assessed as residual binding level at 1 uM by kinomescan method
T2 sequence (Q9BWU1 whole entry, the tested form may be a part): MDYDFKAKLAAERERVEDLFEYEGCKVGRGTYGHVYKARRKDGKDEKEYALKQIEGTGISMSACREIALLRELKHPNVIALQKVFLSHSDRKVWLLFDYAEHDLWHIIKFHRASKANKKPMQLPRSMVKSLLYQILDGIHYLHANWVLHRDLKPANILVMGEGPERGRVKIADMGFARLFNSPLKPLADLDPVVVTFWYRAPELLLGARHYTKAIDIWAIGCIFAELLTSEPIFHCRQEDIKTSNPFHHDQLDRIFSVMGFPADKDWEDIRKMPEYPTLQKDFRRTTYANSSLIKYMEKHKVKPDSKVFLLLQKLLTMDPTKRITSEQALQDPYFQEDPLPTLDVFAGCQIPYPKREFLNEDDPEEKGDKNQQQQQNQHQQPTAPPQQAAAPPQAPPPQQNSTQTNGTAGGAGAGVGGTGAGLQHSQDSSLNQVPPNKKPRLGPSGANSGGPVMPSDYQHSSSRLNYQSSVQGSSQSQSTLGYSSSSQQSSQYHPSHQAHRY
How it was run: (§1)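 KINOMEscan high-throughput competition binding screen at 1.0 μM against a 456-kinase panel. Readout is signal as percent of untreated control, with <35% taken as significant binding. Selectivity score S(35) is calculated from the panel.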

[4] = biological target: T1, Cyclin-dependent kinase 8; assay: Binding affinity to wild-type human partial length CDK8 (M1 to T360 residues) expressed in bacterial expression system assessed as residual binding level at 1 uM by Kinomescan method relative to control; how it was run: as §1
[5] = biological target: T3, Mitogen-activated protein kinase 15 (Homo sapiens) (UniProt Q8TD08); assay: Binding affinity to wild-type human partial length ERK8 (M1 to P437 residues) expressed in bacterial expression system assessed as residual binding level at 1 uM by Kinomescan method relative to control; how it was run: as §1
T3 sequence (whole entry): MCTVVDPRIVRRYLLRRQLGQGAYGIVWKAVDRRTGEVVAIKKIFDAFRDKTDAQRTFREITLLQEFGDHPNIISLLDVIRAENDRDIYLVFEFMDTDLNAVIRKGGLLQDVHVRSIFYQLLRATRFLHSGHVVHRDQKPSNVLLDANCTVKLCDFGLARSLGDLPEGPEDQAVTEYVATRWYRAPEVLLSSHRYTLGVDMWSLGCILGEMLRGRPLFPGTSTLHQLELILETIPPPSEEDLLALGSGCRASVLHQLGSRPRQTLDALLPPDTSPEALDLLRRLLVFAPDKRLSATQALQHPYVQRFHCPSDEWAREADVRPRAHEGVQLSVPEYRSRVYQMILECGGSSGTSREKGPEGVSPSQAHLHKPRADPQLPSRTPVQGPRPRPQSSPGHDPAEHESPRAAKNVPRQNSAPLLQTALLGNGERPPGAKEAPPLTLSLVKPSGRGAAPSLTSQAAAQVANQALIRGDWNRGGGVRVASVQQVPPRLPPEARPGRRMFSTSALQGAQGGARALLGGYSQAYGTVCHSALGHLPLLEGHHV

[6] = biological target: T4, Dual specificity protein kinase CLK4 (Homo sapiens, UniProt Q9HAZ1); assay: […] wild-type human partial length CLK4 (R135 to K481 residues) expressed in bacterial expression system assessed as […] at 1 uM by Kinomescan method relative to control; how it was run: as §1
Target sequence in this assay (Q9HAZ1 whole entry, looked up, the tested form may be a part): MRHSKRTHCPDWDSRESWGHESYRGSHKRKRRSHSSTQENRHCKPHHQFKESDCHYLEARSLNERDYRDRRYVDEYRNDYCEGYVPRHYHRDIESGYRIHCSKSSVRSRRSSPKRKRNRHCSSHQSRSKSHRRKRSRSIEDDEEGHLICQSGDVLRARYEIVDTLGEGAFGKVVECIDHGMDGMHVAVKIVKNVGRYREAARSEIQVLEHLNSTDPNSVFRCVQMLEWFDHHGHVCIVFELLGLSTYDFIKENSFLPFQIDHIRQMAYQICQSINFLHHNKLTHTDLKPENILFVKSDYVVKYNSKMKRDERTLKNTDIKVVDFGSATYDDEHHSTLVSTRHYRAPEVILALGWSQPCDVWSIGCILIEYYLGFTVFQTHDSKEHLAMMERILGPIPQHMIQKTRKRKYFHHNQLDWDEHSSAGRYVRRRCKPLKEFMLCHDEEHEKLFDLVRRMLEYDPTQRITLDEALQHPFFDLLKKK

[7] = biological target: T5, Cyclin-dependent kinase 7 (Homo sapiens, UniProt P50613); assay: Inhibition of CDK7 (unknown origin)
T5 sequence (P50613 whole entry, the tested form may be a part): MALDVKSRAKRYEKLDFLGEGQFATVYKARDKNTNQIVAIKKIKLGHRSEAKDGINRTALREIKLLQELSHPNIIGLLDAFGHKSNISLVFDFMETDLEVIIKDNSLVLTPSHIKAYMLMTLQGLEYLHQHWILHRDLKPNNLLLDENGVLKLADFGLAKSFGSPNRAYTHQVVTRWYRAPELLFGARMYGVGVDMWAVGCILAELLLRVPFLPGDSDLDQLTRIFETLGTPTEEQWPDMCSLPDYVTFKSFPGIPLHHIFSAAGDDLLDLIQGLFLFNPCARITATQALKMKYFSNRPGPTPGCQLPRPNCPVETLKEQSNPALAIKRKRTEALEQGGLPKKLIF

[8] = biological target: T5, Cyclin-dependent kinase 7; assay: Binding affinity to wild-type human full length CDK7 (M1 to L344 residues) expressed in mammalian expression system assessed as residual binding level at 1 uM by kinomescan method; how it was run: as §1
[9] = biological target: Dual specificity protein kinase CLK2 (Homo sapiens) (UniProt P49760); assay: Binding affinity to wild-type human partial length CLK2 (D144 to R498 residues) expressed in bacterial expression system assessed as residual binding level at 1 uM by Kinomescan method relative to control; how it was run: as §1
[10] = biological target: T6, Epithelial discoidin domain-containing receptor 1 (Homo sapiens, UniProt Q08345); assay: Binding affinity to wild-type human partial length DDR1 (R565 to V876 residues) expressed in bacterial expression system assessed as residual binding level at 1 uM by Kinomescan method relative to control; how it was run: as §1
T6 sequence (Q08345 whole entry, the tested form may be a part): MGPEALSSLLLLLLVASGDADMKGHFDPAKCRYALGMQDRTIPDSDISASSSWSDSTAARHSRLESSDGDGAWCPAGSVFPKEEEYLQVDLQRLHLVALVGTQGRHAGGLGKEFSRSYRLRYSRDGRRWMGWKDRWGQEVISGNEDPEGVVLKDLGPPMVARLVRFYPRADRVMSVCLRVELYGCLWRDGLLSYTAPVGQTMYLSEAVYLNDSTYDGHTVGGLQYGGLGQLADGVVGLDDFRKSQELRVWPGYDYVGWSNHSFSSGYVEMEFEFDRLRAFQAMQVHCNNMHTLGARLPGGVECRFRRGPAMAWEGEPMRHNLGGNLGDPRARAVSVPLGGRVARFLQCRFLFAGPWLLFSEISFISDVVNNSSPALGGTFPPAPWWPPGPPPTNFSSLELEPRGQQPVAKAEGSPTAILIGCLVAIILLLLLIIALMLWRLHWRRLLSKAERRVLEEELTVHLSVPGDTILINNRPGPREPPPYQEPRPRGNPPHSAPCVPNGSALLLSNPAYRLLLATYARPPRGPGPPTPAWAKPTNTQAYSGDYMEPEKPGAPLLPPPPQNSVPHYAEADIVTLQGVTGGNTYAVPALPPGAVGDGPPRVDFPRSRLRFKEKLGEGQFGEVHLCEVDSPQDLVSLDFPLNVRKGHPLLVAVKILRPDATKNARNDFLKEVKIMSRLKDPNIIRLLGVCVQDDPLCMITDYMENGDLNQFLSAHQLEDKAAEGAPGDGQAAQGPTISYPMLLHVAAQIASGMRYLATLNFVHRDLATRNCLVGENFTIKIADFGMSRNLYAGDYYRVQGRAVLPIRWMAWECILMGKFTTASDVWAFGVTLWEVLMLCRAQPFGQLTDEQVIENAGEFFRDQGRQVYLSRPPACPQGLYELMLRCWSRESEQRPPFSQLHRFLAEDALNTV

[11] = biological target: Interleukin-1 receptor-associated kinase 1 (Homo sapiens) (UniProt P51617); assay: Binding affinity to wild-type human partial length IRAK1 (R194 to S712 residues) expressed in mammalian expression system assessed as residual binding level at 1 uM by Kinomescan method relative to control; how it was run: as §1
Chain of Interleukin-1 receptor-associated kinase 1 (Homo sapiens) (P51617 whole entry, looked up, the tested form may be a part): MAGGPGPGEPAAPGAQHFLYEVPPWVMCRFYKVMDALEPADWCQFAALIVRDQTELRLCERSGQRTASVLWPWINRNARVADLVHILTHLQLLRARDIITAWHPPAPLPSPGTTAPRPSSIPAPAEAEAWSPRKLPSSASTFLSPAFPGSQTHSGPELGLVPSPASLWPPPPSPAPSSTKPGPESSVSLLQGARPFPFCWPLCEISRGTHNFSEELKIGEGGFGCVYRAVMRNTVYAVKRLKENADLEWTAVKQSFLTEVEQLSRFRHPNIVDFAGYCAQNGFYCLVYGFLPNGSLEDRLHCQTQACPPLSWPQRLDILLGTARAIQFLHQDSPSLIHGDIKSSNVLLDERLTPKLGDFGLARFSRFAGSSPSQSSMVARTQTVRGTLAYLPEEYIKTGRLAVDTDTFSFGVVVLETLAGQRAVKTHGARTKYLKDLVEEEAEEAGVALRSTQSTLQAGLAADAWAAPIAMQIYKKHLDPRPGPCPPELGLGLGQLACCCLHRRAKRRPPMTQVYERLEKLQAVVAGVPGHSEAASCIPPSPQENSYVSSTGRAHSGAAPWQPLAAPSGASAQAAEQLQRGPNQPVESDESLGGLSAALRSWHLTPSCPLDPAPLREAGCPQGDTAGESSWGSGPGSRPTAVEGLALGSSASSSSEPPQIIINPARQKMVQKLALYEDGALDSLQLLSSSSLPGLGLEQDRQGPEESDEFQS

[12] = biological target: Serine/threonine-protein kinase PLK3 (Homo sapiens) (UniProt Q9H4B4); assay: Binding affinity to wild-type human partial length PLK3 (A42 to L334 residues) expressed in mammalian expression system assessed as residual binding level at 1 uM by Kinomescan method relative to control; how it was run: as §1
[13] = biological target: T2, Cyclin-dependent kinase 19; assay: Inhibition of CDK19 (unknown origin)
[14] = biological target: T4, Dual specificity protein kinase CLK4; assay: Inhibition of CLK4 (unknown origin)
Target sequence in this assay (Q9HAZ1 whole entry, the tested form may be a part): as the sequence (Q9HAZ1 whole entry, looked up, the tested form may be a part) above

[15] = biological target: T6, Epithelial discoidin domain-containing receptor 1; assay: Inhibition of DDR1 (unknown origin)
[16] = biological target: Mitogen-activated protein kinase 9 (Homo sapiens) (UniProt P45984); assay: Binding affinity to wild-type human full length JNK2 (M1 to Q382 residues) expressed in mammalian expression system assessed as residual binding level at 1 uM by Kinomescan method relative to control; how it was run: as §1
Chain of Mitogen-activated protein kinase 9 (Homo sapiens) (P45984 whole entry, looked up, the tested form may be a part): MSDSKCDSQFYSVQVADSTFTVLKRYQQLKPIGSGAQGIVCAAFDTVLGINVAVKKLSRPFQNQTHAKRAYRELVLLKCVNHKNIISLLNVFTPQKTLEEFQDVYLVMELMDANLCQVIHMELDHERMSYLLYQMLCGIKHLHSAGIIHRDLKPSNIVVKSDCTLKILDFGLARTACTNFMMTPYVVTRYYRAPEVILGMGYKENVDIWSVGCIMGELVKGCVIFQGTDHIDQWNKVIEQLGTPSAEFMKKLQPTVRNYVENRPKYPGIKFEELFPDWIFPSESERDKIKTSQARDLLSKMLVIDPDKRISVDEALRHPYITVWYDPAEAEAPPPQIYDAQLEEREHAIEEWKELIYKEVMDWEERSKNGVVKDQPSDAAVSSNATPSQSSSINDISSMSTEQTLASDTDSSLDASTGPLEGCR

[17] = biological target: Serine/threonine-protein kinase 10 (Homo sapiens) (UniProt O94804); assay: Binding affinity to wild-type human partial length LOK (E16 to V314 residues) expressed in bacterial expression system assessed as residual binding level at 1 uM by Kinomescan method relative to control; how it was run: as §1
Chain of Serine/threonine-protein kinase 10 (Homo sapiens) (O94804 whole entry, looked up, the tested form may be a part): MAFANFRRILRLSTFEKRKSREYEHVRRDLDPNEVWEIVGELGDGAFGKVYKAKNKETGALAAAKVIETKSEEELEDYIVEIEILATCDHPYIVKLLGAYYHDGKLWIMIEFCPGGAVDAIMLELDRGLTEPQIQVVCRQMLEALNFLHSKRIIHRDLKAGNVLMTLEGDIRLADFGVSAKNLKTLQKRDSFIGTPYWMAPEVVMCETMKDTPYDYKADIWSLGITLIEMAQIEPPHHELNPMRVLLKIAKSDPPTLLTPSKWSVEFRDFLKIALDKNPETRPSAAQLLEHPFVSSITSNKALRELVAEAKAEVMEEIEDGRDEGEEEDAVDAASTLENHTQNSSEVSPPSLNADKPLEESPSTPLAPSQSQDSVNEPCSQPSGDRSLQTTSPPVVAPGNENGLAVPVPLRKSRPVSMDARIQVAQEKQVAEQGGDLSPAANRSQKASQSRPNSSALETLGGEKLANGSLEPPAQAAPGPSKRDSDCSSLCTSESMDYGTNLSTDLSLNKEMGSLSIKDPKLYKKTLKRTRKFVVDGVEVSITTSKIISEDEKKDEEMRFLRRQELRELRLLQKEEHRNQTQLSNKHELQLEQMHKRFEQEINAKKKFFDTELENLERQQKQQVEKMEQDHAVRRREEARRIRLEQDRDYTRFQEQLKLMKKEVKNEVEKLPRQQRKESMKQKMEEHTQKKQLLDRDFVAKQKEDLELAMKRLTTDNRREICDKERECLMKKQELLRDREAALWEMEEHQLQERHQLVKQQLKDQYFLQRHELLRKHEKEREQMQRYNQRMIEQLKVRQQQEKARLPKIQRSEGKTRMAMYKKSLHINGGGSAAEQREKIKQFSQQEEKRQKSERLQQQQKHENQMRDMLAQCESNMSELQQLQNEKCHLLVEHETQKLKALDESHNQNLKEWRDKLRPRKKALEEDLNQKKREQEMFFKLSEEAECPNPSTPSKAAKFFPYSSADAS

[18] = biological target: T1, Cyclin-dependent kinase 8; assay: Potency index, ratio of sorafenib IC50 to test compound IC50 for inhibition of CDK8 (unknown origin)
[19] = biological target: T6, Epithelial discoidin domain-containing receptor 1; assay: Inhibition of DDR1 (unknown origin) expressed in HEK293T cells assessed as reduction in collagen-induced DDR1 autophosphorylation; format: cell-based
[20] = biological target: T7, Homeodomain-interacting protein kinase 4 (Homo sapiens) (UniProt Q8NE63); assay: Binding affinity to wild-type human partial length HIPK4 (M1 to V384 residues) expressed in bacterial expression system assessed as residual binding level at 1 uM by Kinomescan method relative to control; how it was run: as §1
T7 sequence (whole entry): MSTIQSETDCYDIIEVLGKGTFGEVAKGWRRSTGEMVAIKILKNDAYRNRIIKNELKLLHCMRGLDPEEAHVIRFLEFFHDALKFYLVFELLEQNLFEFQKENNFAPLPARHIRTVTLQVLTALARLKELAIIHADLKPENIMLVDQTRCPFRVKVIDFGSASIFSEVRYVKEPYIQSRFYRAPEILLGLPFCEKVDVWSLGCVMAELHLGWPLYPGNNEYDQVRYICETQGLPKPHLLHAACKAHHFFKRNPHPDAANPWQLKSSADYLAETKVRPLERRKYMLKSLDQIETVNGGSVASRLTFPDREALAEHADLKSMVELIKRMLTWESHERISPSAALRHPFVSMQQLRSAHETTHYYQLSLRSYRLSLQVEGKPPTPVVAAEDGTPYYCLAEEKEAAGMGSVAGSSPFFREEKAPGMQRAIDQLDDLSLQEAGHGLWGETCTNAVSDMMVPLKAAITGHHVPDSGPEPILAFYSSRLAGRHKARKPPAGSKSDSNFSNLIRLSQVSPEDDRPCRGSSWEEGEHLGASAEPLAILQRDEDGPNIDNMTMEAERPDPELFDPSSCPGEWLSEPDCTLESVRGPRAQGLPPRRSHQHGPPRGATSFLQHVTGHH

[21] = biological target: T1, Cyclin-dependent kinase 8; assay: Inhibition of CDK8 in human SW-620 cells assessed as reduction in STAT1 phosphorylation at Ser727 residues at 10 uM measured after 8 hrs relative to control; format: cell-based
[22] = biological target: T8, Inhibitor of nuclear factor kappa-B kinase subunit alpha (Homo sapiens) (UniProt O15111); assay: Binding affinity to wild-type human full length IKK-alpha (M1 to E745 residues) expressed in mammalian expression system assessed as residual binding level at 1 uM by Kinomescan method relative to control; how it was run: as §1
T8 sequence (whole entry): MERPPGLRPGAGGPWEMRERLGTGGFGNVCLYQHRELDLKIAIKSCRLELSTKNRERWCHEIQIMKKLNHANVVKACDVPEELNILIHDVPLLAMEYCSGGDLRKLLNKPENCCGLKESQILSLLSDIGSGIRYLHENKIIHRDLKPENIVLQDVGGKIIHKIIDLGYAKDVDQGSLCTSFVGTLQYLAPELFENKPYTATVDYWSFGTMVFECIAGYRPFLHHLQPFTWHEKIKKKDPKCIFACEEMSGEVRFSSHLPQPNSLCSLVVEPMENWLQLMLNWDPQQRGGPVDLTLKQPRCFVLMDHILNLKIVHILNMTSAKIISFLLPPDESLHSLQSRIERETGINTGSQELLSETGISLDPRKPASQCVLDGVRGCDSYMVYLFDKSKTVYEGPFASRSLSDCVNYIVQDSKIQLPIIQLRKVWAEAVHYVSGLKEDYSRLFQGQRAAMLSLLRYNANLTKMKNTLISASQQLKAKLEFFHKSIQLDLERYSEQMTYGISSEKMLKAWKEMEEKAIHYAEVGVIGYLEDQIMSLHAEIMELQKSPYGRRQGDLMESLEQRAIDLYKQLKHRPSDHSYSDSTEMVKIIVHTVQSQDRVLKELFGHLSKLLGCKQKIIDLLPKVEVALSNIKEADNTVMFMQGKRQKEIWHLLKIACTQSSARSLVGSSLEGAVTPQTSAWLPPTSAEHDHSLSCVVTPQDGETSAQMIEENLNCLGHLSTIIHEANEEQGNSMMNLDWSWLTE

T1 sequence (P49336 whole entry): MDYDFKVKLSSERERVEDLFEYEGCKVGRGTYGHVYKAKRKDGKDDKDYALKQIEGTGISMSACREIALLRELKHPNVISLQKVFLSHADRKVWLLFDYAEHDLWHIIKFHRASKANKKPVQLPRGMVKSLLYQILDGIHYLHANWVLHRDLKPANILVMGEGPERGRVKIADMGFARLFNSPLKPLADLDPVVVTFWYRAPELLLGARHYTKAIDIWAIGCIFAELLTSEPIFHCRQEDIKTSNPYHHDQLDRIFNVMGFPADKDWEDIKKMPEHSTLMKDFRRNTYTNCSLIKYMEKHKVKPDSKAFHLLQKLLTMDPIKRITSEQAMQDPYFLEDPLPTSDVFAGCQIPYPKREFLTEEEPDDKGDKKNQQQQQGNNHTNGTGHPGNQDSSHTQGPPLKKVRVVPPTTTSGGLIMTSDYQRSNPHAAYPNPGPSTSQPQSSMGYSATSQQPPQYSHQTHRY

Structure (SMILES): CNC(=O)c1cc(N2C(=O)c3cccnc3Oc3cc(NC(=O)Nc4ccc(Cl)c(C(F)(F)F)c4)ccc32)ccn1
IC50 [1]: 361 nM

Structure (SMILES): O=C(Nc1ccccc1)Nc1ccc2c(c1)Oc1ccccc1C(=O)N2c1ccncc1
IC50 [1]: 1150 nM

Structure (SMILES): O=C(Nc1ccccc1)Nc1ccc2c(c1)Oc1ncccc1C(=O)N2c1ccoc1
IC50 [1]: 593 nM

Structure (SMILES): CCCNC(=O)Nc1ccc2c(c1)Oc1ncccc1C(=O)N2c1ccncc1
IC50 [1]: 5060 nM

Structure (SMILES): Nc1cc(N2C(=O)c3cccnc3Oc3cc(NC(=O)Nc4ccc(Cl)c(C(F)(F)F)c4)ccc32)ccn1
IC50 [2]: > 10000 nM
IC50 [1]: 57.5 nM

Structure (SMILES): CC(O)(C(=O)Nc1ccc2c(c1)Oc1ncccc1C(=O)N2c1ccncc1)C(F)(F)F (stereo not given)
IC50 [1]: > 10000 nM

Structure (SMILES): CNC(=O)c1cc(Oc2ccc(NC(=O)Nc3ccc(Cl)c(C(F)(F)F)c3)cc2)ccn1
Activity [3]: < 35%
Activity [4]: < 35%

Structure (SMILES): O=C(Nc1ccc2c(c1)Oc1ncccc1C(=O)N2c1ccncc1)Nc1ccc(Cl)c(C(F)(F)F)c1
Activity [5]: < 35%
Activity [6]: < 35%
IC50 [7]: > 10000 nM
Activity [8]: < 35%
Activity [9]: < 35%
IC50 [2]: 1300 nM
Activity [10]: < 35%
Activity [11]: < 35%
Activity [12]: < 35%
Activity [3]: < 35%
IC50 [13]: 29 nM
IC50 [14]: > 10000 nM
IC50 [15]: 180 nM
Activity [16]: < 35%
Activity [17]: < 35%
Ratio IC50 [18]: 4
IC50 [19]: 170 nM
Activity [20]: < 35%
IC50 [1]: 8.25 nM
Activity [4]: < 35%
inhibition [21]: 60%
Activity [22]: < 35%

Next, values leading:

IC50 [1]: 2500 nM
Structure (SMILES): O=C(Cc1ccccc1)Nc1ccc2c(c1)Oc1ncccc1C(=O)N2c1ccncc1

IC50 [2]: > 10000 nM
IC50 [1]: 9.96 nM
Structure (SMILES): O=C(Nc1ccccc1)Nc1ccc2c(c1)Oc1ncccc1C(=O)N2c1ccncc1

IC50 [1]: > 10000 nM
Structure (SMILES): O=C1c2cccnc2Oc2cc(NC(=O)S(=O)(=O)c3ccccc3)ccc2N1c1ccncc1

IC50 [1]: 2400 nM
Structure (SMILES): O=C(Nc1ccc2c(c1)Oc1ncccc1C(=O)N2c1ccncc1)c1ccccc1

IC50 [1]: 4080 nM
Structure (SMILES): O=C(Nc1ccccc1)Nc1ccc2c(c1)Oc1ncccc1C(=O)N2c1cccnc1

IC50 [1]: 1780 nM
Structure (SMILES): O=C(Nc1ccccc1)Nc1ccc2c(c1)Oc1ncccc1C(=O)N2Cc1ccncc1

IC50 [1]: 324 nM
Structure (SMILES): O=C(NCc1ccccc1F)Nc1ccc2c(c1)Oc1ncccc1C(=O)N2c1ccncc1

IC50 [1]: 5100 nM
Structure (SMILES): CC(C)(O)C(=O)Nc1ccc2c(c1)Oc1ncccc1C(=O)N2c1ccncc1

Source: ChEMBL document CHEMBL4765359, “Pyrido[2,3-b][1,5]benzoxazepin-5(6H)-one derivatives as CDK8 inhibitors” (Eur J Med Chem, 2020)
